Screens as filed in PubChem.
beta cell repl: inducers of beta-cell replication in MIN6 cells; MIN6 cells proliferation, ATPlite luminescence, 48 h; cells starved in 0.2% serum; 100% = growth in 10% serum; proliferation, % at 10 µM; 330,000 tested, 0.29% active; AID 2380;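 active = compounds whose signal lies at least 3.5 SD above the mean of all wells on their plate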;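 note: 0% = DMSO-treated cells in low-serum medium and 100% = 10% serum control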
MT1-MMP act inh: inhibitors of human MT1-MMP activation. P50281. HT1080 RFP-PRO-GFP cells, GFP/RFP ratio fluorescence, overnight; percent of plate control window, DMSO zero. GFP/RFP ratio change, % at 20 µM. 360,000 tested, 0.061% active. AID 651647;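 active = GFP/RFP ratio change of at least 30% with cell ATP level not reduced by more than half and red fluorescence within 50% of control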
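Material: RFP-PRO-GFP reporter HT1080 cells. Dosing: single-point 20 µM compound, 1% DMSO. Controls: DMSO and RFP-L50D-GFP cell wells. Timing: cells overnight before dosing, compound overnight, 37 °C, 5% CO2. Measure: GFP/RFP fluorescence ratio.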
SENP1 inh: SENP1 (human) catalytic domain inhibition. 360,000 tested, 0.21% active. recombinant SENP1 catalytic domain, CyPet-SUMO1-YPet FRET cleavage. inhibition, % at 10 µM;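 active = inhibition at least 30% at 10 µM, raw YFP signal under a set limit, fluorescence ratio 0.5 to 1.5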;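 note: 0% = enzyme with DMSO and 100% = no enzyme wells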
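Compound: 10 µM single point, 0.5% DMSO; Test system: hSENP1 catalytic domain, recombinant; Timing: 50 min reaction at room temperature; Technique: FRET, CFP and YFP emission; Control set: no-enzyme wells low, DMSO-plus-enzyme wells high control.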
Myeloid diff MLP: myeloid differentiation induction. ER-HoxA9 myeloid progenitors, lysozyme-GFP differentiation, flow cytometry. calls only at 10 µM. AID 624256. 360,000 tested, 1% active;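 active = normalized GFP-positive differentiation at or above the plate's own cutoff, the solvent-only control mean plus 3 SD; inconclusive = no clear call, values can overlap the other calls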;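 note: cells exposed to compound for four days before flow analysis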
DAGLB inh: diacylglycerol lipase beta (human) inhibition; HEK293T DAGLB membrane lysate, EnzChek fluorogenic substrate; inhibition, % at 5.17 µM; 340,000 tested, 0.059% active; AID 504411; Q8NCG7; in the data active = inhibition above about 34%;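 note: 0% = enzyme with vehicle and 100% = wells lacking enzyme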
CendR NRP1 mod: NRP-1/CendR interaction modulation; 360,000 tested, 0.85% active; FAM-RPARPAR peptide binding to NRP-1, fluorescence polarization; O14786; inhibition, % at 25 µM; AID 602438;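 active = inhibition or corrected inhibition above about 18%, plus a signal ratio from 0.5 to 1.5, limit read from the data, passing the limit was not always enough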
Starred values were filed as active, the others as inactive; i = inactive; ? = inconclusive; . = no result shown; + = active, no number; ! = a repeat was not active. Sampled rows, rich in hits. Any-hit rate of the full collection: about 2.4%.

SMILES | beta cell repl | MT1-MMP act inh | SENP1 inh | Myeloid diff MLP | DAGLB inh | CendR NRP1 mod
COc1ccccc1NC(=S)N(Cc1ccco1)Cc1cc2cccc(C)c2[nH]c1=O | 0 | 0 | 2 | i | 0 | 40*
COc1ccc(NC(=O)CSc2ccc3nnc(CCNC(=O)c4ccccc4)n3n2)cc1 | 0 | -5 | 2 | i | -1 | 9
CC(=O)N1CCCN(Cc2cn(-c3cc(C)ccc3C)nc2-c2ccccc2)CC1 | 1 | -2 | -3 | i | 0 | 9
CCC(c1nnnn1C1CCCCC1)N(Cc1ccco1)Cc1cc2ccc(OC)cc2[nH]c1=O (stereo unspecified) | . | -4 | -17 | i | 5 | 29*
COc1cccc(CNC(=S)Nc2ccc3c(c2)c(=O)n(C)n3C)c1 | . | 0 | -1 | i | . | 5
O=C1CSC(c2cn(-c3ccccc3)nc2-c2cccs2)N1CC1CCCO1 (stereo unspecified) | -2 | -10 | -1 | i | 2 | 32*
Nc1ccc(CN2CCCCCC2)cc1 | -2 | 2 | 1 | + | -4 | 6
COCCCNC(=S)N1CCN(Cc2ccc3c(c2)OCO3)CC1 | -3 | 3 | 0 | i | -3 | 21*
Cc1ccc(N2CC(C(=O)NC3CCC(C)CC3)CC2=O)cc1 (stereo unspecified) | 5 | -1 | 1 | i | -1 | -5
Cc1cccc(N2CCN(C(=O)CCS(=O)(=O)c3ccc4c(c3)NC(=O)CO4)CC2)c1C | -2 | 1 | 0 | i | 3 | 7
CC1OC(CC(=O)O)CC2=C1C(=O)c1c(O)cccc1C2=O (stereo unspecified) | . | -57 | 0 | . | -2 | 35*
COc1ccc(N/C(N)=N/c2nc(C)cc(C)n2)c(OC)c1 | 2 | 1 | 2 | i | 0 | 30*
Nc1ncnc2c1ncn2[C@@H]1O[C@H](CNCC#Cc2ccccc2)[C@@H](O)[C@H]1O | -2 | -1 | 3 | + | -2 | -16
COCCNC(=O)CN1C(=O)NC2(CCCc3cc(OC)ccc32)C1=O (stereo unspecified) | -1 | 0 | -2 | i | 1 | -1
CC(C)N1CCc2c(sc(NC(=O)CCS(=O)(=O)c3ccccc3)c2C(N)=O)C1 | 2 | -4 | -28 | ? | 2 | 25*
CC1=NN(c2ccc(C(F)(F)F)cn2)C(=O)C1 | -2 | -13 | 0 | i | 11 | -3
Cc1ccc(S(=O)(=O)CCC(=O)OCc2cc(C)ccc2C)cc1 | 0 | 5 | 0 | i | -5 | 27*
O=c1[nH][nH]c2c1[C@H](c1ccc(Cl)cc1)O[C@H](C1CCCC1)C2 | . | 10 | 0 | i | . | 3
COc1cc2c(C#N)c(N3CCCC3)nc(N)c2c(N)n1 | -1 | -5 | -29 | i | 0 | 30*!
COC(C[C@@H](O)C[C@H](O)[C@@H](C)OCc1ccccc1)OC | -2 | 2 | 1 | i | -3 | 21*
O=C(CC12CC3CC(CC(C3)C1)C2)N/N=C/c1ccncc1 | 0 | -1 | 1 | i | 2 | 18*
Cn1cc(-c2csc(C(C)(O)c3cccnc3)n2)cn1 (stereo unspecified) | . | 0 | 0 | i | . | -1
CCOC(=O)N1CCN(C(=O)C2CCN(S(=O)(=O)c3ccc(OCC)cc3)CC2)CC1 | -2 | 1 | 1 | i | 1 | 26*
COc1cc(C(=S)N2CCN(c3ccccc3Cl)CC2)cc(O)c1O | -7 | -1 | -1 | i | 15 | 8
CCC(CC)N1CCN(CC2CC=CCC2)CC1 (stereo unspecified) | 1 | 0 | 1 | i | 2 | 23*
SMILES | beta cell repl | MT1-MMP act inh | SENP1 inh | Myeloid diff MLP | DAGLB inh | CendR NRP1 mod
CCOC(=O)C1=CCC(c2cc3ccc(OC)cc3n2C(=O)OC(C)(C)C)NC1 (stereo unspecified) | . | 6 | -43 | i | . | -8
O=C(O)c1cc([N+](=O)[O-])ccc1Nc1ccccc1 | -4 | -2 | 0 | ? | 8 | 1
Cc1cc(C(F)(F)F)c(C#N)c(SCC(=O)Nc2nc3cc(Br)ccc3s2)n1 | -6 | -84 | 18 | + | 2 | -20
O=C(O)CCNc1ccc(NCCC(=O)O)c2c1C(=O)c1ccccc1C2=O | -4 | . | -21 | i | 1 | 46*
COc1ccc(NC(=O)Cn2nnc(-c3ccccc3NC(=O)c3ccco3)n2)cc1 | 0 | -4 | 2 | + | -3 | -9
CC#CCN(Cc1ccco1)C(=O)C1CCC(=O)N(Cc2ccccc2F)C1 (stereo unspecified) | -7 | 2 | 0 | i | 2 | 23*
S=C(Nc1cccc2ccccc12)NN1CCCCCC1 | . | 3 | -9 | i | 0 | 1
Cn1cnnc1SCC(=O)NC1CCCCC1 | -2 | 0 | 1 | i | 1 | 6
COCCNC(=O)C1C(=O)Nc2ccccc2C(=O)N1Cc1ccccc1 (stereo unspecified) | . | -7 | 6 | i | . | 13
Clc1ccc(C2CC(c3cccs3)n3ncnc3N2)cc1 (stereo unspecified) | 0 | -2 | 3 | i | . | 11
CC(C(=O)OCC(=O)Nc1ccc2c(c1)OCO2)N1C(=O)c2ccccc2C1=O (stereo unspecified) | -3 | 0 | -1 | i | -4 | 22*
Cc1ccn(CCC(=O)N2CCc3ccccc32)n1 | 0 | -9 | 0 | i | 1 | 20*
CC(=O)c1ccc(N(CC(=O)NCc2ccc3c(c2)OCO3)C(=O)c2csnn2)cc1 | 2 | 0 | 2 | i | 0 | -1
CC1CCc2c(sc3ncnc(SC(C)C(=O)NCC4CCCO4)c23)C1 (stereo unspecified) | 2 | 0 | -6 | i | -4 | -20
Cc1ccc(Cn2c(C(C)Nc3nc(-c4ccc(Cl)cc4)cs3)nc3cc(C(=O)NCCCO)ccc32)cc1 (stereo unspecified) | -7 | 5 | 1 | + | 8 | -13
Cc1ccc(NS(=O)(=O)c2ccc(C)c(C(=O)Nc3ccc(S(=O)(=O)Nc4onc(C)c4C)cc3)c2)cc1 | . | 2 | 3 | i | 7 | -23
C=CCOC(=O)C1=C(C)NC(=O)NC1c1ccc(OC(=O)c2ccco2)c(OC)c1 (stereo unspecified) | 1 | 1 | -1 | . | 1 | 1
O=C(NNC(=O)C1CCN(c2ncccn2)CC1)c1ccc(F)cc1 | -1 | -3 | 1 | . | 0 | 42*
O=C1N/C(=C/c2cccn2-c2ccc(F)cc2)C(=O)N1Cc1ccccc1F | 0 | 5 | -10 | i | 2 | 43*
Cc1nn(CC(=O)N2CCN(c3ccccc3)CC2)c(C)c1[N+](=O)[O-] | -1 | 0 | 0 | + | 0 | 6
NS(=O)(=O)c1cccnc1Nc1cccc(Cl)c1Cl | -3 | -2 | 1 | i | -3 | 24*
